# Results reported in ChEMBL document CHEMBL1140809, “Design, synthesis, and biological evaluation of human sialidase inhibitors. Part 1: selective inhibitors of lysosomal sialidase (NEU1)” (Bioorg Med Chem Lett, 2008).
# How the values were obtained:
# Assay type in all cases: cell-based
# Sialidase-3 = molecular target: T1, Sialidase-3 (Homo sapiens, UniProt Q9UQ49); test: Inhibition of human NEU3 expressed in HEK293 cells
# T1 sequence (Q9UQ49 whole entry): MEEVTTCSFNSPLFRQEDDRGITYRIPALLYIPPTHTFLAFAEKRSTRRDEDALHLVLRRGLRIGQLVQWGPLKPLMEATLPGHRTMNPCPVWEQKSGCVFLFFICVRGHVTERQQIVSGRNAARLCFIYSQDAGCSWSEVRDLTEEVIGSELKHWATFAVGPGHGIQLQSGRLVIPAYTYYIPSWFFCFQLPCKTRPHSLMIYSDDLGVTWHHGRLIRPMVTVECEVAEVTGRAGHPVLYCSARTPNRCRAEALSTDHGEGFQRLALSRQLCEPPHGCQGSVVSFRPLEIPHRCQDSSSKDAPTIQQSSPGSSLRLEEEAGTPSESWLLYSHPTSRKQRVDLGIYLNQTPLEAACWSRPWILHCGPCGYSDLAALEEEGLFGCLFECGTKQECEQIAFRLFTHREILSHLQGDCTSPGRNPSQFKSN
# Procedure, shortened: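 Enzyme source: homogenates of HEK-293 cells transiently transfected with full-length human NEU3 cDNA. Substrate: mixed gangliosides. One unit (nmol/h) of enzyme incubated 30–60 min. Four test concentrations (0.05, 0.1, 0.5, 1). IC50 derived by non-linear regression of concentration–inhibition curves.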
# Sialidase-1 = Sialidase-1 (Homo sapiens, UniProt Q99519); test: Inhibition of human NEU1 expressed in HEK293 cells
# Procedure, shortened: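 Homogenates of HEK-293 cells transiently co-transfected with full-length human NEU1 cDNA plus protective protein cDNA. Substrate: 4MU-NeuAc. One unit (nmol/h) of enzyme incubated 30–60 min. Each compound tested at four concentrations (0.05, 0.1, 0.5, 1). IC50 derived by non-linear regression of concentration–inhibition curves.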
# Sialidase-4 = molecular target: T2, Sialidase-4 (Homo sapiens, UniProt Q8WWR8); test: Inhibition of human NEU4 expressed in HEK293 cells
# T2 sequence (Q8WWR8 whole entry): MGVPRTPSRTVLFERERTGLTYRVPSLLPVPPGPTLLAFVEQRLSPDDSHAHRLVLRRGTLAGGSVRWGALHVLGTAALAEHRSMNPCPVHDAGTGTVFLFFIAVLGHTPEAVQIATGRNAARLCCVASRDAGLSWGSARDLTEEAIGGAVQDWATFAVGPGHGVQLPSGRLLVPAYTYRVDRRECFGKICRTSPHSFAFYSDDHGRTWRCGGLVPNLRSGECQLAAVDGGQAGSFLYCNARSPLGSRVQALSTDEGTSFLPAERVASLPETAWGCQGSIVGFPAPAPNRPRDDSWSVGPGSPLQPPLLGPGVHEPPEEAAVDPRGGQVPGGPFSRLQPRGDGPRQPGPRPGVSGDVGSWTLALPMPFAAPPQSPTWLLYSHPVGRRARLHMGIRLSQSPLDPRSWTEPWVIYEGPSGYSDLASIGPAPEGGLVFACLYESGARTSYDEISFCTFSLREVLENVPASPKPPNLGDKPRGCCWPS
# Procedure, shortened: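 Human NEU4 (full-length cDNA) transiently expressed in HEK-293 cells, with cell homogenates as the enzyme source. Substrate: 4MU-NeuAc. One unit (nmol/h) of enzyme incubated 30–60 min. Four concentrations tested (0.05, 0.1, 0.5, 1). IC50 derived by non-linear regression of concentration–inhibition curves.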
SMILES,IC50 (Sialidase-3) [mM],IC50 (Sialidase-1) [µM],IC50 (Sialidase-4) [µM]
CC(=O)N[C@H]1[C@H]([C@@H](O)[C@@H](O)CNC(=O)C(C)C)OC(C(=O)O)=C[C@@H]1O,> 1,–,> 1000
CC(=O)N[C@H]1[C@H]([C@@H](O)[C@@H](O)CNC(=O)C2CC2)OC(C(=O)O)=C[C@@H]1O,> 1,680,825
CCC(C)CC(=O)NC[C@H](O)[C@H](O)[C@@H]1OC(C(=O)O)=C[C@H](O)[C@H]1NC(C)=O (stereo partly specified),> 1,> 1000,> 1000
CCCCC(=O)NC[C@H](O)[C@H](O)[C@@H]1OC(C(=O)O)=C[C@H](O)[C@H]1NC(C)=O,–,–,> 1000
CC(=O)N[C@H]1[C@H]([C@@H](O)[C@@H](O)CNC(=O)C(C)(C)C)OC(C(=O)O)=C[C@@H]1O,> 1,> 1000,> 1000
CC(=O)N[C@H]1[C@H]([C@@H](O)[C@@H](O)CNC(=O)C2CCCC2)OC(C(=O)O)=C[C@@H]1O,> 1,135,> 1000

# Continued, values first:
IC50 (Sialidase-3) [mM],IC50 (Sialidase-1) [µM],IC50 (Sialidase-4) [µM],SMILES
> 1,565,> 1000,CC(=O)N[C@H]1[C@H]([C@@H](O)[C@@H](O)CNC(=O)CC(C)C)OC(C(=O)O)=C[C@@H]1O
0.32,13,810,CC(=O)N[C@H]1[C@H]([C@@H](O)[C@@H](O)CNC(=O)c2ccccc2)OC(C(=O)O)=C[C@@H]1O
> 1,58,580,CC(=O)NC[C@H](O)[C@H](O)[C@@H]1OC(C(=O)O)=C[C@H](O)[C@H]1NC(C)=O
> 1,32,–,CCCC(=O)NC[C@H](O)[C@H](O)[C@@H]1OC(C(=O)O)=C[C@H](O)[C@H]1NC(C)=O
